# From publication PMC3059335 (Investigational New Drugs, 2010)
# Legend:
# [1] = tested on: patients with solid tumors; assay: tumor response, radiographic tumor assessment every 8 weeks; assay type: in vivo, human
# Summary of the method: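 Patients received continuous IV infusion at fixed dose levels of 1, 2, 4, 8, 12, 18, 27 or 40 mg/hr, with the infusion bag replaced weekly; 4-week cycles without a break. Tumors assessed every 8 weeks (every two cycles). Patients with DLT continued at the next lower dose if toxicities had resolved to grade ≤1 and disease had not progressed.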
# [2] = tested on: αvβ3 and αvβ5-mediated cell adhesion; settings: read-out: IC50, inhibition of αvβ3 and αvβ5-mediated cell adhesion; cited from earlier work
# [3] = human, cited from earlier work
# [4] = tested on: patients with advanced solid tumours; settings: phase I testing of doses up to 2400 mg/m^2 twice weekly; cited from earlier work
# [5] = tested on: patients with solid tumors; assay: toxicity monitoring of continuous infusion cilengitide; assay type: in vivo
# [6] = pharmacokinetics of continuous infusion cilengitide; assay type: in vivo, human
# Summary of the method: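 Test compound given as fixed-dose continuous IV infusion (1–40 mg/hr) via venous access port, diluted in 0.9% NaCl or 5% dextrose; bag changed weekly. Heparinised blood (10 mL) taken day 1 pre-dose and 2 h post-start, then weekly for 4 weeks before and 2 h after bag change. Plasma frozen at −80°C, run in duplicate by HPLC-MS/MS. Steady-state concentration, Vss and clearance reported as mean and SD; Vd assumes 4-h half-life.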
structure (smiles),measurement,setting,value
CC(C)[C@H]1C(=O)N[C@@H](CCCNC(=N)N)C(=O)NCC(=O)N[C@@H](CC(=O)O)C(=O)N[C@H](Cc2ccccc2)C(=O)N1C [cilengitide],objective responses,[1]; 17 of the 35 patients assessed at the end of cycle 2,No objective responses were observed
same,relationship between dose level or steady state concentration (Css) and change in tumor size after two cycles,[1]; data not shown,no significant relationship
same,median duration of stable disease,"[1]; two patients, cycle = 4 weeks",3.5 cycles
same,IC50,[2],~1 µM
same,clearance,[3]; in vivo,34-66 mL/min/m^2
same,plasma half-life,[3]; in vivo,3 to 5 h
same,"metabolism, drug accumulation, or enterohepatic circulation",[3]; intermittent dosing,"no evidence of metabolism, drug accumulation, or enterohepatic circulation"
same,maximally tolerated dose,[4],not reached
same,maximum tolerated dose (MTD),"[5]; continuous infusion, doses up to 40 mg/hr",not reached
same,treatment-related hypertension,[5]; in vivo,did not occur in any patients
same,maximum feasible dose,"[5]; in vivo, iv",40 mg/h
same,"cilengitide clearance, range calculated in our study","[6]; continuous infusion 1-40 mg/hr, range across dose levels",55 – 88 mL/min/m^2
same,accumulation of cilengitide in the plasma over time,"[6]; continuous infusion, weekly sampling in cycle 1",no evidence of accumulation
